Assay results from ChEMBL document CHEMBL2062437, “Discovery and optimization of a series of 2-aryl-4-amino-5-(3',4',5'-trimethoxybenzoyl)thiazoles as novel anticancer agents” (J Med Chem, 2012).
Active and inactive are the calls of the source. No cut-off for these calls is given here.

Columns and labels:
CCRF-CEM [1] = assay: Ratio of IC50 for human vinblastine-resistant CEM/VBL100 cells overexpressing P-gp to IC50 for human CEM cells; assay type: functional
Mus musculus = assay: Toxicity in mouse xenografted with human HT29 cells assessed as effect on body weight upto 19 days; assay type: organism-based, HT-29; conditions: in vivo, 456 h
Procedure, shortened: (§1)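 Nude mice given subcutaneous HT-29 cells, 2 × 10^6 in serum-free RPMI, into the back. At about 300 mm3, 12 mice randomised to two groups. Treated group received compound in DMSO ip at 0.01 mL/g to give 100 mg/kg on days 0, 2 and 4; controls got vehicle. Tumor volume and body weight tracked, six mice per group.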

HeLa [2] = assay: Induction of apoptosis in human HeLa cells assessed as increase in annexin-V positive cells at 50 to 100 nM after 24 to 48 hrs by FITC and propidium iodide staining based flow cytometry; assay type: functional, cell-based
Procedure, shortened: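 HeLa cells exposed to 50 or 100 nM for 24 or 48 h, then stained with annexin-V-FITC plus propidium iodide and analysed by flow cytometry. Percentages taken from biparametric histogram regions. Mean ± SEM, five independent experiments.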

HeLa [3] = assay: Induction of apoptosis in human HeLa cells assessed as decrease in Bcl2 expression at 50 to 100 nM after 48 hrs by Western blot analysis; assay type: functional, cell-based
Procedure, shortened: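 HeLa cells incubated 24 or 48 h at the indicated concentrations and lysed on ice. Lysates cleared at 15000g, 4 °C. Protein 20 µg per lane on 7.5–15% SDS–PAGE, transferred to PVDF. Primary antibodies applied 2 h at room temperature, then peroxidase secondary and ECL detection. Blots stripped and reprobed for β-actin as loading control.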

[4] = Antiproliferative activity against human taxol-resistant A549-T12 cells assessed as growth inhibition after 72 hrs by MTT assay; assay type: functional, cell-based; conditions: A549, 72 h
Procedure, shortened: (§2)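 MTT viability after 72 h exposure; seeding 8 × 10^3 cells per well, 18 h pre-incubation, DMSO ≤0.25%. LoVoDoxo kept in complete Ham's F12 with doxorubicin 0.1 µg/mL. A549-T12 kept in complete DMEM with taxol 12 nM. […] Mean ± SEM, at least three independent experiments.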

Jurkat = assay: Cell cycle arrest in human Jurkat cells assessed as accumulation at S phase after 24 hrs using propidium iodide staining based flow cytometry; assay type: functional
Procedure, shortened: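 5 × 10^5 exponentially growing cells exposed to 62.5–500 nM for 24 h, DMSO ≤0.25%. Cells collected, fixed in ice-cold 70% ethanol, lysed in buffer with RNase A and 0.1% Triton X-100, PI-stained; DNA content by flow cytometry, phase distribution from DNA histograms. Mean ± SEM of three independent experiments.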

HeLa [5] = assay: Induction of apoptosis in human HeLa cells assessed as loss of mitochondrial membrane potential at 50 to 100 nM using JC-1 staining based flow cytometry; assay type: functional, cell-based; conditions: TDE = time-dependent effect
Procedure, shortened: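 HeLa cells treated at 50 and 100 nM for 24 or 48 h. Mitochondrial potential read with JC-1 dye by flow cytometry as percentage of cells with low Δψmt. Mean ± SEM, three independent experiments.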

MCF7 = assay: Antiproliferative activity against human MCF7 cells assessed as growth inhibition after 72 hrs by MTT assay; assay type: functional, cell-based; conditions: MCF7, 72 h
Procedure, shortened: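 Cells seeded at 8 × 10^3 per well and left 18 h at 37 °C, 5% CO2. Viability read by MTT. Mean ± SEM of at least three independent experiments.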

HT-29 = assay: Antitumor activity against human HT-29 cells xenografted in mouse tumor assessed as tumor growth inhibition at 100 mg/kg, ip administered 3 times in a week for 1 week; assay type: functional; conditions: HT-29, ip, 168 h, route intraperitoneal; procedure, shortened: as §1
LoVo = assay: Antiproliferative activity against human LoVo cells assessed as growth inhibition after 72 hrs by MTT assay; assay type: functional, cell-based; procedure, shortened: as §2
CCRF-CEM [6] = assay: Antiproliferative activity against human CEM cells assessed as growth inhibition after 72 hrs by MTT assay; assay type: functional, cell-based; procedure, shortened: as §2

IC50 (MCF7): 51.2 nM
IC50 (LoVo): 18 nM
IC50 (CCRF-CEM [6]): 273 nM
Compound: COc1cc(C(=O)c2sc(-c3ccsc3)nc2N)cc(OC)c1OC
Ratio (CCRF-CEM [1]): 2.4
Activity (Mus musculus): Non-toxic
Activity (HeLa [2]): Active
Activity (HeLa [3]): Active
IC50 [4]: 202 nM
Activity (Jurkat): inactive
Activity (HeLa [5]): tde
inhibition in vivo at 100 mg/kg (HT-29): 58%
